# Reference: ChEMBL document CHEMBL2331335, “Synthesis of hemslecin A derivatives: a new class of hepatitis B virus inhibitors” (Bioorg Med Chem Lett, 2013)
# pIC50: −log10 of the molar value.
# Experiments:
# [1] = Selectivity index, ratio of CC50 for human HepG2.2.15 cells to IC50 for HBV infected in human HepG2.2.15 cells assessed as inhibition of viral DNA replication; type: functional
# Method in brief: (§1)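 Selectivity index was calculated as CC50 (HepG 2.2.15 cytotoxicity) divided by IC50 for the given marker (HBV DNA replication, HBeAg or HBsAg), all measured in HepG 2.2.15 cells.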
# Hepatitis B virus [2] = experiment: Antiviral activity against HBV infected in human HepG2.2.15 cells assessed as inhibition of viral DNA replication; type: functional, organism-based; conditions: HepG2 2.2.15
# Method in brief: (§2)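 Assayed in HBV-producing HepG 2.2.15 cells, with tenofovir as positive control. HBsAg, HBeAg and HBV DNA replication were each measured, and IC50 was taken as the compound concentration giving 50% inhibition of the given marker.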
# [3] = Selectivity index, ratio of CC50 for human HepG2.2.15 cells to IC50 for HBV infected in human HepG2.2.15 cells assessed as inhibition of viral e antigen production; type: functional; method in brief: as §1
# Hepatitis B virus [4] = experiment: Antiviral activity against HBV infected in human HepG2.2.15 cells assessed as inhibition of viral e antigen production; type: functional, organism-based; conditions: HepG2 2.2.15; method in brief: as §2
# [5] = Selectivity index, ratio of CC50 for human HepG2.2.15 cells to IC50 for HBV infected in human HepG2.2.15 cells assessed as inhibition of viral surface antigen production; type: functional; method in brief: as §1
# Hepatitis B virus [6] = experiment: Antiviral activity against HBV infected in human HepG2.2.15 cells assessed as inhibition of viral surface antigen production; type: functional, organism-based; conditions: HepG2 2.2.15; method in brief: as §2
# [7] = Cytotoxicity against human HepG2.2.15 cells; type: cell-based, HepG2 2.2.15
# Method in brief: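 Cytotoxicity was tested in HepG 2.2.15 cells alongside the anti-HBV assay. CC50 was taken as the compound concentration required to destroy 50% of the cells.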
SMILES,pIC50 (Hepatitis B virus [2]),pIC50 (Hepatitis B virus [4]),pIC50 (Hepatitis B virus [6]),Ratio CC50/IC50 [1],Ratio CC50/IC50 [3],Ratio CC50/IC50 [5],CC50 [7]
CC(=O)OC(C)(C)CCC(=O)[C@](C)(O)[C@H]1[C@H](O)C[C@@]2(C)[C@@H]3CC=C4[C@@H](C[C@H](O)[C@@H](O)C4(C)C)[C@]3(C)C(=O)C[C@]12C [HEMSLECIN A],4.94,< 4.18,< 4.18,5.8,<1,<1,66.2 µM
CC(=O)OC(C)(C)CCC(=O)[C@](C)(O)[C@H]1[C@H](O)C[C@@]2(C)[C@@H]3C[C@H]4O[C@@]45[C@@H](C[C@H](O)[C@@H](O)C5(C)C)[C@]3(C)C(=O)C[C@]12C,4.94,< 2.76,< 2.76,>150.5,–,–,> 1740 µM
CCOCC(=O)O[C@H]1C[C@H]2[C@]3(C)C(=O)C[C@]4(C)[C@@H]([C@@](C)(O)C(=O)CCC(C)(C)OC(C)=O)[C@H](OC(=O)COCC)C[C@@]4(C)[C@@H]3C[C@H]3O[C@]32C(C)(C)[C@@H]1OC(=O)COCC,< 3.20,< 3.20,< 3.20,–,–,–,> 633 µM
CC(=O)O[C@H]1C[C@@H]2C(=CC[C@@H]3[C@@]2(C)C(=O)C[C@]2(C)[C@@H]([C@@](C)(O)C(=O)CCC(C)(C)OC(C)=O)[C@H](OC(C)=O)C[C@@]32C)C(C)(C)[C@@H]1OC(C)=O,4.76,< 3.09,< 3.09,>46.6,–,–,> 807 µM
CC(=O)O[C@H]1C[C@@H]2C(=CC[C@@H]3[C@@]2(C)C(=O)C[C@]2(C)[C@@H]([C@@](C)(O)C(=O)CCC(C)(C)OC(C)=O)[C@H](O)C[C@@]32C)C(C)(C)[C@@H]1OC(C)=O,5.01,4.33,4.65,55.6,11.7,24.3,546 µM
COCC(=O)O[C@H]1C[C@H]2[C@]3(C)C(=O)C[C@]4(C)[C@@H]([C@@](C)(O)C(=O)CCC(C)(C)OC(C)=O)[C@H](OC(=O)COC)C[C@@]4(C)[C@@H]3C[C@H]3O[C@]32C(C)(C)[C@@H]1OC(=O)COC,< 2.95,3.23,< 2.95,–,>1.9,–,> 1110 µM
CCOCC(=O)O[C@H]1C[C@@H]2C(=CC[C@@H]3[C@@]2(C)C(=O)C[C@]2(C)[C@@H]([C@@](C)(O)C(=O)CCC(C)(C)OC(C)=O)[C@H](OC(=O)COCC)C[C@@]32C)C(C)(C)[C@@H]1OC(=O)COCC,5.00,< 3.25,< 3.25,>55.8,–,–,> 560 µM
CCC(=O)O[C@H]1C[C@@H]2C(=CC[C@@H]3[C@@]2(C)C(=O)C[C@]2(C)[C@@H]([C@@](C)(O)C(=O)CCC(C)(C)OC(C)=O)[C@H](O)C[C@@]32C)C(C)(C)[C@@H]1O,5.33,4.84,4.81,–,8.7,8.1,126 µM
CC(=O)OC(C)(C)CCC(=O)[C@](C)(O)[C@H]1[C@H](O)C[C@@]2(C)[C@@H]3C[C@@H](O)[C@]4(OC(=O)c5cccc(Cl)c5)[C@@H](C[C@H](O)[C@@H](O)C4(C)C)[C@]3(C)C(=O)C[C@]12C,5.14,4.51,4.62,50.9,11.9,15.3,366 µM
COCC(=O)O[C@H]1C[C@H]2[C@]3(C)C(=O)C[C@]4(C)[C@@H]([C@@](C)(O)C(=O)CCC(C)(C)OC(C)=O)[C@H](OC(=O)COC)C[C@@]4(C)[C@@H]3C[C@@H](O)[C@@]2(OC(=O)c2cccc(Cl)c2)C(C)(C)[C@@H]1OC(=O)COC,< 2.76,< 2.76,< 2.76,–,–,–,> 1740 µM

# More lines, main results first:
pIC50 (Hepatitis B virus [2]),pIC50 (Hepatitis B virus [4]),pIC50 (Hepatitis B virus [6]),SMILES,Ratio CC50/IC50 [1],Ratio CC50/IC50 [3],Ratio CC50/IC50 [5],CC50 [7]
5.51,4.77,4.74,CCC(=O)O[C@@H]1[C@@H](O)C[C@@H]2C(=CC[C@@H]3[C@@]2(C)C(=O)C[C@]2(C)[C@@H]([C@@](C)(O)C(=O)CCC(C)(C)OC(C)=O)[C@H](O)C[C@@]32C)C1(C)C,31.9,5.9,5.5,100 µM
< 3.21,3.40,< 3.21,CCCC(=O)O[C@H]1C[C@H]2[C@]3(C)C(=O)C[C@]4(C)[C@@H]([C@@](C)(O)C(=O)CCC(C)(C)OC(C)=O)[C@H](OC(=O)CCC)C[C@@]4(C)[C@@H]3C[C@H]3O[C@]32C(C)(C)[C@@H]1OC(=O)CCC,–,>2,–,> 618 µM
5.14,3.22,5.00,CCC(=O)O[C@H]1C[C@@H]2C(=CC[C@@H]3[C@@]2(C)C(=O)C[C@]2(C)[C@@H]([C@@](C)(O)C(=O)CCC(C)(C)OC(C)=O)[C@H](O)C[C@@]32C)C(C)(C)[C@@H]1OC(=O)CC,>83.4,>1,>60,> 596 µM
4.09,< 2.84,3.65,CCOCC(=O)O[C@H]1C[C@@H]2C(=CC[C@@H]3[C@@]2(C)C(=O)C[C@]2(C)[C@@H]([C@@](C)(O)C(=O)CCC(C)(C)OC(=O)COCC)[C@H](OC(=O)COCC)C[C@@]32C)C(C)(C)[C@@H]1OC(=O)COCC,>17.8,–,>6.4,> 1450 µM
5.33,< 5.20,< 5.20,CCCC(=O)O[C@@H]1[C@@H](O)C[C@@H]2C(=CC[C@@H]3[C@@]2(C)C(=O)C[C@]2(C)[C@@H]([C@@](C)(O)C(=O)CCC(C)(C)OC(C)=O)[C@H](O)C[C@@]32C)C1(C)C,1.3,<1,<1,6.3 µM
< 3.15,< 3.15,< 3.15,CCOCC(=O)O[C@H]1C[C@H]2[C@]3(C)C(=O)C[C@]4(C)[C@@H]([C@@](C)(O)C(=O)CCC(C)(C)OC(C)=O)[C@H](OC(=O)COCC)C[C@@]4(C)[C@@H]3C[C@@H](O)[C@@]2(OC(=O)c2cccc(Cl)c2)C(C)(C)[C@@H]1OC(=O)COCC,–,–,–,> 710 µM
4.07,< 3.73,3.99,CCOCC(=O)O[C@H]1C[C@@H]2C(=CC[C@@H]3[C@@]2(C)C(=O)C[C@]2(C)[C@@H]([C@@](C)(O)C(=O)CCC(C)(C)O)[C@H](OC(=O)COCC)C[C@@]32C)C(C)(C)[C@@H]1OC(=O)COCC,2.2,<1,1.8,184 µM
< 2.78,< 2.78,3.11,CCC(=O)O[C@H]1C[C@H]2[C@]3(C)C(=O)C[C@]4(C)[C@@H]([C@@](C)(O)C(=O)CCC(C)(C)OC(C)=O)[C@H](OC(=O)CC)C[C@@]4(C)[C@@H]3C[C@H]3O[C@]32C(C)(C)[C@@H]1OC(=O)CC,–,–,>2.2,> 1670 µM
< 3.02,< 3.02,< 3.02,CC(=O)O[C@H]1C[C@H]2[C@]3(C)C(=O)C[C@]4(C)[C@@H]([C@@](C)(O)C(=O)CCC(C)(C)OC(C)=O)[C@H](OC(C)=O)C[C@@]4(C)[C@@H]3C[C@H]3O[C@]32C(C)(C)[C@@H]1OC(C)=O,–,–,–,> 961 µM
< 2.98,3.49,3.75,CC(=O)O[C@H]1C[C@H]2[C@]3(C)C(=O)C[C@]4(C)[C@@H]([C@@](C)(O)C(=O)CCC(C)(C)OC(C)=O)[C@H](OC(C)=O)C[C@@]4(C)[C@@H]3C[C@@H](O)[C@@]2(OC(=O)c2cccc(Cl)c2)C(C)(C)[C@@H]1OC(C)=O,–,>3.2,>5.9,> 1050 µM
4.72,< 3.19,< 3.19,CCC(=O)O[C@H]1C[C@@H]2C(=CC[C@@H]3[C@@]2(C)C(=O)C[C@]2(C)[C@@H]([C@@](C)(O)C(=O)CCC(C)(C)OC(C)=O)[C@H](OC(C)=O)C[C@@]32C)C(C)(C)[C@@H]1OC(=O)CC,>34.2,–,–,> 650 µM
6.31,–,2.80,C[C@H](Cn1cnc2c(N)ncnc21)OCP(=O)(O)O [TENOFOVIR ANHYDROUS],>3571.4,>1.5,>1.1,> 1740 µM
4.29,< 3.14,< 3.14,COc1cccc(/C=C/C(=O)O[C@H]2C[C@@H]3C(=CC[C@@H]4[C@@]3(C)C(=O)C[C@]3(C)[C@@H]([C@@](C)(O)C(=O)CCC(C)(C)OC(C)=O)[C@H](OC(=O)/C=C/c5cccc(OC)c5)C[C@@]43C)C(C)(C)[C@@H]2OC(=O)/C=C/c2cccc(OC)c2)c1,>14,–,–,> 719 µM
